Screening results: PubChem, The Scripps Research Institute Molecular Screening Center
5HT1E ag: agonists of human 5-HT1E serotonin receptor | P28566 | CHO 5-HT1E Ga15 NFAT-bla reporter, FRET; 0% DMSO wells, 100% control agonist wells | activation, % at 6 µM | 65,000 tested, 0.69% active;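 active = activation above a set limit, the screen-wide mean activation plus 3 SD, cut at about 8.5% in these data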;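 note: 100% = positive control agonist at 1 µM giving full maximal response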
S1P1 ag pot: S1P1 (human) agonism or agonism potentiation; S1P1 CRE-bla cells, forskolin, beta-lactamase FRET, potentiator mode; S1P1 agonist co-added at EC20, 2 nM; 100% = saturating reference agonist, 0% = basal; activation, % at 9.5 µM; 56,000 tested, 0.57% active;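 active = activation above a cutoff set at the mean activation of all tested compounds plus 3 SD, cut at about 54% in these data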;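 note: forskolin at 4 µM as EC80 and the EC20 agonist is SEW2871; 100% = SEW2871 at its EC100 plus forskolin at EC80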
S1P3 ag: S1P3 (human) receptor agonism; 60,000 tested, 0.1% active; S1P3 NFAT-BLA reporter cells, FRET ratio; relative to 1 µM S1P, basal subtracted; activation, % at 4.5 µM; Q99500;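 active = activation above the screen-wide mean plus 3 SD, cut at about 4.5% in these data, passing the limit was not always enough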
Target sequence (Q99500 whole entry, looked up): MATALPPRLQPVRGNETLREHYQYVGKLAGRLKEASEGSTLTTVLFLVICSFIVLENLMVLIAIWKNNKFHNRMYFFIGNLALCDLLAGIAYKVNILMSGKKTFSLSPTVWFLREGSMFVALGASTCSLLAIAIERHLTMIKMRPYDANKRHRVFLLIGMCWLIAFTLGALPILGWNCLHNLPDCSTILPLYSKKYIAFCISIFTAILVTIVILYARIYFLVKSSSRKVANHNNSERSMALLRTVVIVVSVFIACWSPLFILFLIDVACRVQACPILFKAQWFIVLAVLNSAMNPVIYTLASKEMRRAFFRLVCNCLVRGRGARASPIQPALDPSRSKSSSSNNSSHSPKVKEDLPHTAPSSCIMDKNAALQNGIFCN
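Material: Human S1P3 NFAT-BLA reporter CHO cells | Incubation: Overnight plating, 4 h compound 37 °C, 2 h substrate RT | Signal: FRET β-lactamase substrate fluorescence, excitation 405 nm, 460/535 nm emission ratio, background-subtracted | Compound: 4.5 µM final, single dose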
5HT1a antag: 5-HT1a (human) receptor antagonism. P08908. CHO 5-HT1a Ga15 NFAT-bla reporter, antagonist mode. inhibition, % at 10 µM. 62,000 tested, 0.68% active;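 active = inhibition above the mean of all tested compounds plus 3 SD, cut at about 43% in these data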;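 note: receptor stimulated by 5-CT agonist at 100 nM near EC80; beta-lactamase reporter measured by ratiometric fluorescence of a cleavable substrate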
5HT1a ag: 5-HT1a (human) receptor agonism; CHO 5-HT1a Ga15 NFAT-bla reporter, FRET ratio; 0% basal, 100% maximal reference agonist; activation, % at 10 µM; 65,000 tested, 0.56% active;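 active = activation above the screen-wide mean activation plus 3 SD, cut at about 19% in these data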;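 note: 0% = DMSO wells and 100% = 5-CT at EC100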
HTR1E antagonist: blocks the human 5-HT1E serotonin receptor. P28566. CHO 5-HT1E Ga15 NFAT-bla reporter, FRET, antagonist. inhibition, % at 6 µM. 65,000 tested, 0.99% active;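 active = inhibition above a set limit, the mean inhibition across every tested compound plus 3 SD, cut at about 29% in these data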;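 note: signal is the 460 over 535 nm emission ratio of beta-lactamase substrate; 0% = agonist plus DMSO wells and 100% = wells without agonist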
Starred values were filed as active, the others as inactive; . = not tested or not shown. Most compounds without a hit are left out; they make up all but 3% or so of the library.

SMILES	5HT1E ag	S1P1 ag pot	S1P3 ag	5HT1a antag	5HT1a ag	HTR1E antagonist
CCCC(=O)Nc1ccc(-c2nc3cc(C)c(C)cc3o2)c(O)c1	0	38	-1	-9	-1	-7
O=S1(=O)C=C(Sc2nc3ccccc3s2)c2ccccc21	0	114*	-2	98*	-4	106*
O=C(CCN1CCN(c2ccccc2F)CC1)Nc1ccc2c(c1)OCO2	0	-5	0	84*	8	0
Clc1ccccc1CSc1ncccn1	0	-11	-1	-1	-1	-7
O=C(CC1Sc2ncnn2C1=O)Nc1ccc(Br)cc1 (configuration not stated)	0	0	0	7	0	-11
COCCCn1c(=N)c(C(=O)NCC2CCCO2)cc2c(=O)n3ccccc3nc21 (configuration not stated)	6	-25	2	-19	21*	-3
CCOC(=O)CN1C(=O)C(C)(C)Oc2ccc(C(=O)Nc3ccccc3OC)cc21	-2	90*	0	-2	1	3
Cc1nc(CC(=O)c2c(C)cc(O)cc2O)cs1	-1	20	-2	-1	-3	-3
COc1ccc2[nH]c(C)c(CCN3C(=O)OC(C)(C)C3(C)O)c2c1 (configuration not stated)	0	-8	0	-1	-1	1
CC1(C2(O)CC(c3ccccc3)ON2)CCCCC1 (configuration not stated)	-1	-7	-4	.	3	37*
CCOC(=O)Cn1c(C)nc2ccccc21	0	.	-1	-10	1	0
CCOc1ccc(-c2nc(-c3ccccc3)no2)cc1OCC	0	108*	14*	-21	0	-14
Cc1ccc2c(CC(=O)N3CCN(S(=O)(=O)c4ccc5c(c4)OCCO5)CC3)coc2c1	0	24	1	-14	-1	-10
COc1cc(C2Nc3cccc4cccc(c34)N2)cc(OC)c1OC(C)=O	-1	-10	-1	.	-3	-1
CCOC(=O)c1cnc(-n2nc(C)cc2C)nc1NCc1ccccc1	0	10	-2	47*	3	15
CCn1c(=O)cc(C(=O)OC)sc1=Nc1ccc(F)c(F)c1	1	5	0	6	0	38*
Cc1ccc(-n2c(C)cc(C(=O)CSc3nnnn3C)c2C)cc1	0	87*	0	-4	-1	-2
COc1cc(-c2ccc(NC(=O)CN3CCCCC3)c(OC)c2)ccc1NC(=O)CN1CCCCC1	0	-9	0	9	-3	3
CCC(=O)N1CCN(CCN=Cc2c(O)n(C3CCCCC3)c(=O)n(C3CCCCC3)c2=O)CC1	0	-8	-1	-1	0	-4
COc1ccc(NC(=O)C23CCC(C2)C(C)(C)C3=O)cc1 (configuration not stated)	-1	10	-1	7	-1	4
OCCN(CCO)c1ncnc2c1sc1nc(N3CCOCC3)c3c(c12)CCCC3	1	-73	1	.	6	31*
CCC(=O)Nc1cc(C)c(NC(=O)c2ccccc2OC)cn1	14*	0	0	-16	-2	-2
COC(=O)C1CCN(C(=O)C(C)Oc2ccc(Cl)cc2Cl)CC1 (configuration not stated)	-2	.	.	24	90*	3
COc1ccccc1N1CCN(CC(O)COc2cccc3ccccc23)CC1 (configuration not stated)	0	6	-5	.	1	28
COc1cccc(C2C=C(c3cccs3)Nc3ncnn32)c1OC (configuration not stated)	0	9	-1	26	-4	30*
SMILES	5HT1E ag	S1P1 ag pot	S1P3 ag	5HT1a antag	5HT1a ag	HTR1E antagonist
O=C(OCn1nnc2ccccc2c1=O)C1CCN(S(=O)(=O)c2cccs2)CC1	0	4	-1	-4	-1	-2
CCCC1(C(=O)O)NC(c2ccc(OC)cc2O)C2C(=O)N(c3ccc(OC)cc3)C(=O)C21 (configuration not stated)	0	-26	1	-4	-3	-1
COc1ccc(N2CCN(c3oc(COc4ccccc4Cl)nc3C#N)CC2)cc1	0	.	.	50*	-4	2
O=C(NCCc1c[nH]c2ccccc12)c1c(Cl)nc2sccn12	-2	.	.	-9	19	33*
Clc1ccc2nc(NC3=NCN(CCN4CCOCC4)CN3)nc(-c3ccccc3)c2c1	1	-22	-1	-6	-3	-2
O=C(CCN1CCN(c2ccccn2)CC1)Nc1ccc(F)cc1	0	-36	0	18	29*	-8
Cc1ccc(C2C=C(c3ccc4c(c3)OCO4)Nc3ncnn32)cc1 (configuration not stated)	0	-36	1	10	-3	7
Cc1ccc(N2CCN(C(=O)C3CCN(S(=O)(=O)c4cccc5nsnc45)CC3)CC2C)cc1 (configuration not stated)	0	12	0	17	-1	5
Cc1ccc(S(=O)(=O)N2CCN(C(=O)C3Cc4ccccc4CN3C(=O)c3ccco3)CC2)cc1 (configuration not stated)	0	-7	-1	-12	-2	1
Cc1ccc(CNC(=O)C2C3C=CC(C3)C2C(=O)O)cc1 (configuration not stated)	0	2	-1	-9	-2	-8
Cc1noc(C)c1CSCC(=O)N1CCN(c2ccc(F)cc2)CC1	0	6	-1	2	-6	2
COc1ccc2[nH]c(=O)c3c(c2c1)OC(C)(C)C=C3	0	99	-2	60*	-1	24
Cc1nn(Cc2ccc(C(=O)Nc3nccs3)cc2)c(C)c1Cl	0	4	-1	2	-6	12
c1ccc(-c2nc(-n3ccnc3)nc(-n3ccnc3)n2)cc1	1	-45	0	-9	-2	6
COc1ccc(-c2nc(-c3cccc(C(F)(F)F)c3)no2)cc1OC	0	75*	-2	-2	1	11
CCOc1ccc(-n2c(SCc3nc(-c4cccs4)no3)nnc2-c2ccncc2)cc1	0	-12	-1	50*	6	13
CCc1nnc(NC(=O)CCN2C(=O)c3ccccc3C2=O)s1	16*	-27	-1	4	3	-6
O=C(NCc1cccnc1)c1ccc(CS(=O)(=O)c2ccc(Cl)cc2)o1	0	3	-1	1	-1	7
CSc1nc(C2CC2)cc(-c2cccs2)c1C#N	0	-46	0	20	-2	8
CCOC(=O)C1CCCN(C(=O)c2cc3ncc(Br)cn3n2)C1 (configuration not stated)	1	.	0	-20	-1	0
